Test results from article PMC2805153 (Molecular cancer therapeutics, 2009).
Entries after “also recorded” stand apart in the source; their conditions may differ.

Columns and labels:
human breast tumor cells = test: Growth assay, breast tumor cells in general; type: cell-based; conditions: SK-BR-3 and MDA-MB-231 breast tumor cells, 72 hours of treatment
Procedure, shortened: (§1)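 SK-BR-3 and MDA-MB-231 cells were grown in RPMI 1640 with 1.5% FBS at 37°C and 5% CO2, seeded at 5,000/well, and rested 18–24 h. Test compound or vehicle was added for 72 h (DMSO ≤0.2%). CellTiter-Glo ATP luminescence gave viable cells.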

[1] = tested on: MDA-MB-231 breast tumor cells; test: Growth assay; type: cell-based, human
Procedure, shortened: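 MDA-MB-231 cells went into RPMI 1640 with 1.5% FBS at 5,000/well and rested 18–24 h. Optional 1 h pretreatment with NOR-3 came next, then test compound or vehicle for 72 h (DMSO ≤0.2%). Viable cells were read as ATP luminescence (CellTiter-Glo).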

PDE5A = PDE5A (Homo sapiens, UniProt O76074); test: Recombinant PDE isozyme IMAP FP assay; type: biochemical
Procedure, shortened: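 Commercial recombinant PDE isozyme at 0.25 mg/mL, preincubated with test compound 30 min at 30°C. Substrate mix of 25 nM each fluorescein-cAMP and TAMRA-cGMP then added for 90 min at 30°C, with cAMP and cGMP hydrolysis read together. Binding reagent stops reaction; IMAP fluorescence polarization read. DMSO ≤2%. IC50 from 10 concentrations, ≥2 replicates each, versus vehicle, four-parameter logistic fit; experiments repeated at least twice.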

PDE11A = PDE11A (Homo sapiens, UniProt Q9HCR9); test: Recombinant PDE isozyme IMAP FP assay; type: biochemical; conditions: SS tested up to 200 μM
PDE7A = PDE7A (Homo sapiens, UniProt Q13946); test: Recombinant PDE isozyme IMAP FP assay; type: biochemical; conditions: cAMP substrate; SS tested up to 200 μM
MDA-MB-231 cells = test: Intracellular cGMP assay; type: cell-based, human
Procedure, shortened: (§2)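 Cells were seeded at 1×10^6 per 10 cm dish: HMEC in MEGM, MDA-MB-231 in RPMI 1640 with 1.5% FBS. After 48 h they were exposed to test compound or vehicle for 30 min, then lysed. Intracellular cGMP was measured by direct competitive EIA, optical density at 630 nm.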

[2] = tested on: SK-BR-3 breast tumor cells; test: Growth assay; type: cell-based; conditions: Homo sapiens, SK-BR-3, 72 h, read-out: growth inhibition IC50
Procedure, shortened: as §1

PDE9A = PDE9A (Homo sapiens, UniProt O76083); test: Recombinant PDE isozyme IMAP FP assay; type: biochemical; conditions: cGMP substrate; SS tested up to 200 μM
PDE6C = PDE6C (Homo sapiens, UniProt P51160); test: Recombinant PDE isozyme IMAP FP assay; type: biochemical; conditions: cGMP substrate; SS tested up to 200 μM
HMEC [3] = test: Intracellular cGMP assay; type: cell-based, human; conditions: 30 minutes of treatment
Procedure, shortened: as §2

[4] = tested on: MDA-MB-231, SKBR3, and ZR75-1 cells; test: Caspase3/7 Glo apoptosis assay; type: cell-based, human; conditions: 100 μM, 5 hours
Procedure, shortened: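 MDA-MB-231 and SK-BR-3 cells were kept in RPMI 1640 with 10% FBS, with serum cut to 1.5% FBS for the assay, at 37°C and 5% CO2. Cells were seeded at 10,000/well, rested 18–24 h, then given test compound or vehicle (DMSO ≤0.2%). Caspase 3/7 activation was read as luminescence from Caspase3/7 Glo substrate cleavage.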

breast tumor cells [5] = test: TUNEL labeling; type: cell-based, human; conditions: data not shown
HMEC [6] = test: Caspase3/7 Glo apoptosis assay; type: cell-based, human; conditions: 5 hours, staurosporine 1μM positive control
Procedure, shortened: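 HMEC grown in MEGM complete medium were seeded at 10,000 cells/well and left 18–24 h. They were then exposed to test compound or vehicle (DMSO ≤0.2%), with 1μM staurosporine as positive control. Apoptosis was read as Caspase3/7 Glo luminescence from cleavage of a caspase 3/7 substrate.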

[7] = tested on: PDE activity in SK-BR-3 and MDA-MB-231 cell lysates; test: IMAP FP PDE assay in tumor cell lysates; type: biochemical, human; conditions: for inhibition of cGMP hydrolysis: tumor cell lysates, TAMRA-cGMP substrate
[8] = tested on: normal human mammary epithelial cells (HMEC); test: Growth assay; type: cell-based; conditions: 72 h, read-out: growth inhibition IC50
Procedure, shortened: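 Primary normal mammary epithelial cells were grown in MEGM complete medium and seeded at 5,000/well. After 18–24 h they received test compound or vehicle for 72 h (DMSO ≤0.2%). ATP-based luminescence (CellTiter-Glo) measured viable cells.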

[9] = tested on: ZR75-1 breast tumor cells; test: Growth assay; type: cell-based; conditions: Homo sapiens, ZR-75-1, 72 h, read-out: growth inhibition IC50
Procedure, shortened: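 Cells seeded at 5,000/well were rested 18–24 h, then treated with test compound or vehicle for 72 h (DMSO ≤0.2%). Growth was scored as viable-cell ATP luminescence (CellTiter-Glo) against vehicle.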

breast tumor cells [10] = test: Cell cycle distribution; type: cell-based, human; conditions: conditions of the growth assays, data not shown
PDE10A = PDE10A (Homo sapiens, UniProt Q9Y233); test: Recombinant PDE isozyme IMAP FP assay; type: biochemical; conditions: SS tested up to 200 μM
PDE8A = PDE8A (Homo sapiens, UniProt O60658); test: Recombinant PDE isozyme IMAP FP assay; type: biochemical; conditions: cAMP substrate; SS tested up to 200 μM
[11] = tested on: PDE activity in HMEC lysates; test: IMAP FP PDE assay in HMEC lysates; type: biochemical, human
Procedure, shortened: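 HMEC were lysed in ice-cold buffer (20mM Tris-acetate, 5mM Mg acetate, 1mM EGTA, 0.8% Triton X-100, 50mM NaF, protease inhibitors, pH 7.4) and cleared at 10,000g, 10 min, 4°C. Lysate at 0.25 mg/mL was preincubated with test compound 30 min at 30°C. Substrate was 25 nM each Fl-cAMP and TAMRA-cGMP, run 90 min at 30°C. Reactions were stopped with IMAP binding reagent and read by FP (DMSO ≤2%). IC50 came from 10 concentrations, ≥2 replicates.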

[12] = tested on: PKG (VASP phosphorylation) in MDA-MB-231 cells; test: VASP Ser239 phosphorylation western blot; type: cell-based, human
Procedure, shortened: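 MDA-MB-231 cells were treated with test compound across doses and times, then lysed in Tris-acetate/Triton X-100/NaF buffer at pH 7.4. Lysate (30 μg protein) was separated by 12% SDS-PAGE and transferred to nitrocellulose, blocked in 5% BSA in TBS-0.05% Tween-20. Blots were probed for phospho-VASP Ser239 and total VASP with HRP secondaries and detected by chemiluminescence on film.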

COX-1 = conditions: read-out: IC50 to inhibit COX-1; cited from earlier work
PDE4A = PDE4A (Homo sapiens, UniProt P27815); test: Recombinant PDE isozyme IMAP FP assay; type: biochemical; conditions: cAMP substrate; SS tested up to 200 μM
[13] = MDA-MB-231, 30 minutes of treatment
[14] = breast tumor cells, line not given

Chain of PDE11A (Q9HCR9 whole entry): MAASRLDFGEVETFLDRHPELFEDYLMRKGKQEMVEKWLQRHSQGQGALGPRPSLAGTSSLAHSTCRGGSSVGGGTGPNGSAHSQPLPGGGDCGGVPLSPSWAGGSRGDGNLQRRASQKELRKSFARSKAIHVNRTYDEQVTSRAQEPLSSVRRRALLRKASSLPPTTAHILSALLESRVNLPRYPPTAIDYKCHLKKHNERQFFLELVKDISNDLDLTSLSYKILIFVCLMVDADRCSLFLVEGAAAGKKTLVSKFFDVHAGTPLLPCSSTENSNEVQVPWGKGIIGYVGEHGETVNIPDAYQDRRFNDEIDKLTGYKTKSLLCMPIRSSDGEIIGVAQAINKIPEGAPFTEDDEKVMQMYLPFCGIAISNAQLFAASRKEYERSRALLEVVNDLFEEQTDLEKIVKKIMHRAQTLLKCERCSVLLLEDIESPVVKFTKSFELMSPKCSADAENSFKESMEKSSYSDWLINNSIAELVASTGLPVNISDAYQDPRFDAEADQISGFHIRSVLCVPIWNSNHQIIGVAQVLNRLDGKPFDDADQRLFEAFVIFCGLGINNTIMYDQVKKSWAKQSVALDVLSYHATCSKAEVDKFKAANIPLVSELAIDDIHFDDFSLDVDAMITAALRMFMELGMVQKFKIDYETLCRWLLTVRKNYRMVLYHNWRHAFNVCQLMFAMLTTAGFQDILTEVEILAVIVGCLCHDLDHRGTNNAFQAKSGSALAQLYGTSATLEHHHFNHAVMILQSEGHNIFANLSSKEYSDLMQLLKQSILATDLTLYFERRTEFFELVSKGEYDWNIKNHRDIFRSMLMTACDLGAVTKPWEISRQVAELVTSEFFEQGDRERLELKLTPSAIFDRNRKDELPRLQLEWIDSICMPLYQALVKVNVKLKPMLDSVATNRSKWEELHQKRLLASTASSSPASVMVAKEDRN
Chain of PDE10A (Q9Y233 290-1055 limits assumed): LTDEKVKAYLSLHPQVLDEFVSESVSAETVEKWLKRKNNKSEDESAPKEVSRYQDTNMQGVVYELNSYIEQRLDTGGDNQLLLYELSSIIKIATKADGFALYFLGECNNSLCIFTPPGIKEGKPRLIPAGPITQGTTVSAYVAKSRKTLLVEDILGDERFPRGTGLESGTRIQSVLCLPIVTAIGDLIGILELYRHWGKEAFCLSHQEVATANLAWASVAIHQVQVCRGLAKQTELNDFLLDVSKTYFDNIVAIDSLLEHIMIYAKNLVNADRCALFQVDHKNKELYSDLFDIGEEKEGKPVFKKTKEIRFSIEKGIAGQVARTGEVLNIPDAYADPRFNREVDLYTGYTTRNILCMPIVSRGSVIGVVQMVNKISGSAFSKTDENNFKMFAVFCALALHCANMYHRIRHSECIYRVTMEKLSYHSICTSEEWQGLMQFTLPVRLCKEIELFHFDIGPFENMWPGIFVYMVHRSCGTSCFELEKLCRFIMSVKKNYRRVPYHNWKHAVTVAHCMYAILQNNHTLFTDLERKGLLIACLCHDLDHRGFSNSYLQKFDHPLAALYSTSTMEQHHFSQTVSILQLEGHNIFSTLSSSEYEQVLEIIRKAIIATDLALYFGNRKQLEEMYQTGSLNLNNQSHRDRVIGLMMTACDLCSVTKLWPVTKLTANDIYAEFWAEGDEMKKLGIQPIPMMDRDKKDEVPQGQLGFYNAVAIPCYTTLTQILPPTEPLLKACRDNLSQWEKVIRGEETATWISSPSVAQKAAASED
Chain of PDE4A (P27815 whole entry): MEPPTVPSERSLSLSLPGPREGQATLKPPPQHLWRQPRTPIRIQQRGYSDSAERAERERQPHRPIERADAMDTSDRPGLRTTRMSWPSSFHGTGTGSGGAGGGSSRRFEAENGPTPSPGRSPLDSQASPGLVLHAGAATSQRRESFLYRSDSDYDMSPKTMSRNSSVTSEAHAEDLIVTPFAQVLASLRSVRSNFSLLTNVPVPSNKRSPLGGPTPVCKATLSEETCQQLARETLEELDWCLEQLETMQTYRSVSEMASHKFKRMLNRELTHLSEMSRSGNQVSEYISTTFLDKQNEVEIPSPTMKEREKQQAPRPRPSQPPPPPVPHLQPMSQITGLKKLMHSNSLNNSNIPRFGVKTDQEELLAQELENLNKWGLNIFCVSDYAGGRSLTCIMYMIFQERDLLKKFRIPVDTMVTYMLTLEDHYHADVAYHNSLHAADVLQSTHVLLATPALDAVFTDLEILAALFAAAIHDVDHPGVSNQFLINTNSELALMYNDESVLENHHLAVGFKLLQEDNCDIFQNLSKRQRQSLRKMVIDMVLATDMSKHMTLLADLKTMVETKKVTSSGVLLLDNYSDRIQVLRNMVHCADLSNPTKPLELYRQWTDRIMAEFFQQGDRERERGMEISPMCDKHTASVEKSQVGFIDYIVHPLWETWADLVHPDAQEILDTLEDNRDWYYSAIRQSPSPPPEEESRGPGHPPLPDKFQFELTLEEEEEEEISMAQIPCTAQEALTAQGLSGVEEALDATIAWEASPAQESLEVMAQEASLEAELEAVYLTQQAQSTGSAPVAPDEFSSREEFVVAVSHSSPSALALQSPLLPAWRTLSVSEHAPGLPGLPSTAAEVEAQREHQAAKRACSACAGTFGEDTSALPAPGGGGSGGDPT
Chain of PDE8A (O60658 whole entry): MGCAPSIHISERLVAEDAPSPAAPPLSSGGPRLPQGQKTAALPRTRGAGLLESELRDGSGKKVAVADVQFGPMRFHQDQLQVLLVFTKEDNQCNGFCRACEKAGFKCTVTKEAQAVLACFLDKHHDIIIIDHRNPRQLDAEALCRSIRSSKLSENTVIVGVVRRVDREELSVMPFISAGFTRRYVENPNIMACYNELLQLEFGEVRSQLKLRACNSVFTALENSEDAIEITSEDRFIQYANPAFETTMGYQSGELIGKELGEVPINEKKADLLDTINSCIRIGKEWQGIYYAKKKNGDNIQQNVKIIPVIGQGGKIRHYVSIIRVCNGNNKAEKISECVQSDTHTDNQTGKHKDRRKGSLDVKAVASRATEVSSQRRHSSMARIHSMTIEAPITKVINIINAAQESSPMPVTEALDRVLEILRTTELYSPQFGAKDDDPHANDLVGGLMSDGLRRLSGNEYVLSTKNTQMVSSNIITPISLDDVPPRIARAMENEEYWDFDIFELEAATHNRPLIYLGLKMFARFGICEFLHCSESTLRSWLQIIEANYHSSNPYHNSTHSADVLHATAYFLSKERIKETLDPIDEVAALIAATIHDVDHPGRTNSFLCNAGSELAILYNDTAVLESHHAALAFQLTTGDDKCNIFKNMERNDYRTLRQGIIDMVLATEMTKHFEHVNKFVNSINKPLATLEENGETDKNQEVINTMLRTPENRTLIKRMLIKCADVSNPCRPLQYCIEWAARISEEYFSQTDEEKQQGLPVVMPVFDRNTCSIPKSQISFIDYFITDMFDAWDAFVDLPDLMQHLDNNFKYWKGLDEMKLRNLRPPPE
Chain of PDE6C (P51160 whole entry): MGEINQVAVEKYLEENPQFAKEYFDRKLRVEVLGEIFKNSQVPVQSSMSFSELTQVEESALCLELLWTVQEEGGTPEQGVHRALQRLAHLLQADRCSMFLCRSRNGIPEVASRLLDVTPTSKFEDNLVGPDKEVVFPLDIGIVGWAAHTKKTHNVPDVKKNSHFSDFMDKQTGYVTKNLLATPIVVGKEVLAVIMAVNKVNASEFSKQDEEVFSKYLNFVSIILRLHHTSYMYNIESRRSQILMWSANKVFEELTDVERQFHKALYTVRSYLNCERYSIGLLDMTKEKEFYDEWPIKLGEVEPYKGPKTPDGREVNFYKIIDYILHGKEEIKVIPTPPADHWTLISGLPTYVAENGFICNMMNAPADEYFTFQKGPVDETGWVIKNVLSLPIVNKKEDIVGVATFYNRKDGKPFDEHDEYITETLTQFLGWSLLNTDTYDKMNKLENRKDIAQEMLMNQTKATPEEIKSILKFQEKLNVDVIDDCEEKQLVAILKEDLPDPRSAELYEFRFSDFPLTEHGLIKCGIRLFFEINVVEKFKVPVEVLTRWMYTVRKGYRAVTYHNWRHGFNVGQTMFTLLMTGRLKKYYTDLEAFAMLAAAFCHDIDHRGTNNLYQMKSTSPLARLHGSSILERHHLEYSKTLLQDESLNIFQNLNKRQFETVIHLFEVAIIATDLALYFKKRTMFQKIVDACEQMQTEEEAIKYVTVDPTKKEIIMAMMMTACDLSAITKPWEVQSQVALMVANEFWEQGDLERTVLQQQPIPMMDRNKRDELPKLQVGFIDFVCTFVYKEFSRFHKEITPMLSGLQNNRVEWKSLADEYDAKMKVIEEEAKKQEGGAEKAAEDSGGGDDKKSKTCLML
Chain of PDE9A (O76083 whole entry): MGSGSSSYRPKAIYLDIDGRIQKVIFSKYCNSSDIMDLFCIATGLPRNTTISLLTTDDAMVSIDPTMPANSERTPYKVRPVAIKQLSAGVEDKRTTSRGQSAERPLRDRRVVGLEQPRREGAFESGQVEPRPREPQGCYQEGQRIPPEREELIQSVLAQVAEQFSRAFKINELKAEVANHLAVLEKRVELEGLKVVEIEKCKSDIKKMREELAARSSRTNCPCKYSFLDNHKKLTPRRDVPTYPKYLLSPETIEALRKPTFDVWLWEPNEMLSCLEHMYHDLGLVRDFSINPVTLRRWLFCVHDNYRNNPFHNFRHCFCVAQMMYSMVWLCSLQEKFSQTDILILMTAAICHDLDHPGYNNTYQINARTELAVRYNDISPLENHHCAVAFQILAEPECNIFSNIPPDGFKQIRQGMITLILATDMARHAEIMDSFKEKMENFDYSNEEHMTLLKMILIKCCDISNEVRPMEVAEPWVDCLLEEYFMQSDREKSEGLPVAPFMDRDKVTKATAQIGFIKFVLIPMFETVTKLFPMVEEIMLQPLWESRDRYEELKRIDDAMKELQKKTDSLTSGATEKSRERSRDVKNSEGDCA

CCCCCC[C@@H]([C@@H](C)O)n1cnc2c(N)ncnc21 (racemic) [EHNA]
tumor cell growth inhibitory activity (human breast tumor cells): none were found to be active

CC/C(=C\C(=N/O)C(N)=O)C(C)[N+](=O)[O-] (racemic) [NOR-3, (±)-(E)-Ethyl-2-((E)-hydroxyimino)-5-nitro-3-hexenamide]
tumor cell growth inhibitory activity (human breast tumor cells): inhibited the growth

COCc1nc2c([nH]1)c(=O)n(C)c(=O)n2CC(C)C [8-methoxymethyl-IBMX]
tumor cell growth inhibitory activity (human breast tumor cells): none were found to be active

CC(C)Cn1c(=O)n(C)c(=O)c2[nH]cnc21 [IBMX, 3-Isobutyl-1-methylxanthine]
tumor cell growth inhibitory activity (human breast tumor cells): none were found to be active

O=C1C(Nc2ccccc2)=CC(=O)c2ncccc21 [LY83583]
effect on sensitivity to growth inhibition by doxorubicin ([1]; MDA-MB-231, control experiment, data not shown): ineffective

Clc1cccc(Nc2nnc(-c3ccccc3)c3ccccc23)c1 [MY5445, 1-(3-chloroanilino)-4-phenylphthalazine]
tumor cell growth inhibitory activity (human breast tumor cells): inhibited breast tumor cell growth | IC50 (PDE5A): 14.3 µM

CSc1ccc(/C=C2/C(C)=C(CC(=O)O)c3cc(F)ccc32)cc1 [SS, sulindac sulfide]
IC50, cAMP hydrolysis by PDE11A (PDE11A; cAMP substrate): Inactive | IC50, cGMP hydrolysis by PDE11A (PDE11A; cGMP substrate): Inactive | IC50, cAMP hydrolysis by PDE7A (PDE7A): Inactive | concentration at which cGMP levels peak (MDA-MB-231 cells; [13]): […] | increase of intracellular cGMP levels (MDA-MB-231 cells; [13]): 2-3 fold | IC50 [2]: 59 µM | IC50, cGMP hydrolysis by PDE9A (PDE9A): Inactive | IC50, cGMP hydrolysis by PDE6C (PDE6C): Inactive | increase of intracellular cGMP levels (HMEC [3]): failed to induce cGMP levels | increase in the activity of caspases 3 and 7 compared to vehicle [4]: 2-8 fold | TUNEL labeling (breast tumor cells [5]): increased TUNEL labeling | change of growth inhibition IC50 after pre-treatment with GC activator NOR-3 ([1]; 1 hour pretreatment with NOR-3, 72 hours of SS treatment): significant reduction in the IC50 value | IC50 ([1]; Homo sapiens, MDA-MB-231, 72 h, read-out: growth inhibition IC50): 84 µM | activation of caspases 3 and 7 (HMEC [6]): resistant | inhibition of cAMP hydrolysis ([7]; breast tumor cell lysates, Fl-cAMP substrate): did not significantly affect | inhibition of cGMP hydrolysis [7]: inhibited cGMP hydrolysis | IC50 [8]: 163 µM | IC50 [9]: 76 µM | effect on cell cycle distribution (breast tumor cells [10]): did not have a significant effect | IC50, cAMP hydrolysis by PDE10A (PDE10A; cAMP substrate): Inactive | IC50, cGMP hydrolysis by PDE10A (PDE10A; cGMP substrate): Inactive | IC50, cAMP hydrolysis by PDE8A (PDE8A): Inactive | inhibition of cAMP hydrolysis [11]: did not affect | inhibition of cGMP hydrolysis [11]: did not affect | time at which VASP phosphorylation peaked ([12]; MDA-MB-231, 100 μM): 1 h | concentration at which increases in VASP phosphorylation were apparent ([12]; MDA-MB-231, after 30 minutes of treatment): […] | VASP phosphorylation at serine 239 (p-VASP levels) ([12]; MDA-MB-231, dose- and time-dependent): increased the levels of phosphorylated VASP | IC50 (COX-1): […] | IC50, cAMP hydrolysis by PDE4A (PDE4A): Inactive

COc1cc2c(cc1OC)-c1c/c(=N\c3c(C)cc(C)cc3C)n(C)c(=O)n1CC2 [Trequinsin, trequinsin]
tumor cell growth inhibitory activity (human breast tumor cells): inhibited breast tumor cell growth

OCCN(CCO)c1nc(N2CCCCC2)c2nc(N(CCO)CCO)nc(N3CCCCC3)c2n1 [dipyridamole]
tumor cell growth inhibitory activity (human breast tumor cells): none were found to be active

C=C[C@@]1(C)CC(=O)[C@]2(O)[C@@]3(C)[C@@H](O)CCC(C)(C)[C@@H]3[C@H](O)[C@H](OC(C)=O)[C@@]2(C)O1 [forskolin]
tumor cell growth inhibitory activity (human breast tumor cells): no significant growth inhibitory activity

Cc1[nH]c(=O)c(C#N)cc1-c1ccncc1 [milrinone]
tumor cell growth inhibitory activity (human breast tumor cells): none were found to be active

COc1ccc(C2CNC(=O)C2)cc1OC1CCCC1 (centres unmarked) [rolipram]
tumor cell growth inhibitory activity (human breast tumor cells): none were found to be active

CCCc1nn(C)c2c(=O)[nH]c(-c3cc(S(=O)(=O)N4CCN(C)CC4)ccc3OCC)nc12 [sildenafil]
increase of intracellular cGMP levels (MDA-MB-231 cells; [14]): unable to significantly increase intracellular cGMP levels | tumor cell growth inhibitory activity (human breast tumor cells): none were found to be active; also recorded: unable to inhibit breast tumor cell growth | inhibition of cGMP hydrolysis [7]: inhibit the majority of cGMP PDE activity | PKG activation [12, 14]: unable to significantly increase intracellular cGMP levels or activate PKG

CN[C@@H]1C[C@H]2O[C@@](C)([C@@H]1OC)n1c3ccccc3c3c4c(c5c6ccccc6n2c5c31)C(=O)NC4 [staurosporine]
activation of caspases 3 and 7 (HMEC [6]): increased caspase activity

CCCOc1ccccc1-c1nc2nn[nH]c2c(=O)[nH]1 [zaprinast]
tumor cell growth inhibitory activity (human breast tumor cells): none were found to be active
